According to ChEMBL document CHEMBL1629439, “High-throughput identification of antibacterials against methicillin-resistant Staphylococcus aureus (MRSA) and the transglycosylase” (Bioorg Med Chem, 2010):
Converted amounts (≈) assume the structure as drawn.

How the values were obtained:
Acinetobacter baumannii = assay: Antimicrobial activity against Acinetobacter baumannii ATCC 49139 after 18 to 24 hrs by alamar blue assay; assay type: functional; details: Acinetobacter baumannii, ATCC 49139; read-out: MIC
Procedure, shortened: (§1)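 Broth microdilution per NCCLS in Mueller-Hinton broth, 8-point twofold dilutions, 384-well format. Exponential-phase cells at 5 × 10^5 cells/ml incubated with compound 18–24 h at 37 °C, then 20% Alamar blue added and fluorescence read. MIC90 taken as the lowest concentration preventing at least 90% bacterial growth.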

[1] = test system: Stenotrophomonas maltophilia; assay: Antimicrobial activity against Stenotrophomonas maltophilia ATCC 13637 after 18 to 24 hrs by alamar blue assay; assay type: functional; details: Stenotrophomonas maltophilia, ATCC 13637; read-out: MIC; procedure, shortened: as §1
[2] = test system: Mycolicibacterium smegmatis; assay: Antimicrobial activity against Mycobacterium smegmatis BCRC 11565 after 18 to 24 hrs by alamar blue assay; assay type: functional; details: Mycolicibacterium smegmatis, BCRC 11565; read-out: MIC; procedure, shortened: as §1
Bacillus subtilis = assay: Antimicrobial activity against Bacillus subtilis ATCC 23857 after 18 to 24 hrs by alamar blue assay; assay type: functional; procedure, shortened: as §1
Staphylococcus aureus [3] = assay: Antimicrobial activity against methicillin-resistant Staphylococcus aureus isolate NTUH4722 after 18 to 24 hrs by alamar blue assay; assay type: functional
Procedure, shortened: (§2)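 Broth microdilution per NCCLS standard, Mueller-Hinton broth, 8-point twofold dilutions; exponentially growing cells at 5 10^5 cells/ml with compound, 18–24 h at 37 C; 20% Alamar blue added, fluorescence read; MIC90 taken as lowest concentration preventing at least 90% growth.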

Staphylococcus aureus [4] = assay: Antimicrobial activity against Staphylococcus aureus ATCC 29213 after 18 to 24 hrs by alamar blue assay
Staphylococcus aureus [5] = assay: Antimicrobial activity against oxacillin- and methicillin-resistant Staphylococcus aureus isolate Sa-OXA-R2 after 18 to 24 hrs by alamar blue assay; assay type: functional; procedure, shortened: as §2
Escherichia coli = assay: Antimicrobial activity against Escherichia coli ATCC […] after 18 to 24 hrs by alamar blue assay; assay type: functional; details: Escherichia coli; read-out: MIC; procedure, shortened: as §1
Serratia marcescens = assay: Antimicrobial activity against Serratia marcescens ATCC 14756 after 18 to 24 hrs by alamar blue assay; assay type: functional; details: Serratia marcescens, ATCC 14756; read-out: MIC; procedure, shortened: as §1
Pseudomonas aeruginosa = assay: Antimicrobial activity against Pseudomonas aeruginosa ATCC 25619 after 18 to 24 hrs by alamar blue assay; assay type: functional; details: Pseudomonas aeruginosa, ATCC 25619; read-out: MIC; procedure, shortened: as §1
Staphylococcus aureus [6] = assay: Antimicrobial activity against methicillin-resistant Staphylococcus aureus ATCC 33592 after 18 to 24 hrs by alamar blue assay; assay type: functional; details: Staphylococcus aureus, ATCC 33592; read-out: MIC; procedure, shortened: as §2

Compound	MIC (Acinetobacter baumannii) [µg/mL]	MIC [1] [µg/mL]	MIC [2] [µg/mL]	MIC (Bacillus subtilis) [µg/mL]	MIC (Staphylococcus aureus [3]) [µg/mL]	MIC (Staphylococcus aureus [4]) [µg/mL]	MIC (Staphylococcus aureus [5]) [µg/mL]	MIC (Escherichia coli) [µg/mL]	MIC (Serratia marcescens) [µg/mL]	MIC (Pseudomonas aeruginosa) [µg/mL]	MIC (Staphylococcus aureus [6]) [µg/mL]
CSC[C@H](NC(=O)Cc1c(C)c2cc3c(-c4ccc(Cl)cc4)coc3c(C)c2oc1=O)C(=O)O	> 256	> 256	1 (≈ 2 µM)	> 64	2.5 (≈ 5 µM)	2.5 (≈ 5 µM)	2.5 (≈ 5 µM)	> 256	> 256	> 256	1.25 (≈ 2.5 µM)
Cc1c(CC(=O)NCC(=O)O)c(=O)oc2c(C)c3occ(-c4ccc(Cl)cc4)c3cc12	> 256	> 256	1 (≈ 2.27 µM)	> 64	1.25 (≈ 2.84 µM)	1.25 (≈ 2.84 µM)	1.25 (≈ 2.84 µM)	> 256	> 256	> 256	1.25 (≈ 2.84 µM)
O=C(Nc1cc(Cl)ccc1Cl)c1cc(Cl)cc(Cl)c1O	16 (≈ 45.6 µM)	16 (≈ 45.6 µM)	0.5 (≈ 1.42 µM)	< 0.03	0.5 (≈ 1.42 µM)	1 (≈ 2.85 µM)	2 (≈ 5.7 µM)	8 (≈ 22.8 µM)	16 (≈ 45.6 µM)	16 (≈ 45.6 µM)	0.5 (≈ 1.42 µM)
CCC1Sc2ccc(S(=O)(=O)Nc3c(C)cc(C)cc3C)cc2NC1=O (stereo not drawn)	> 256	> 256	> 64	< 0.03	32 (≈ 81.9 µM)	2 (≈ 5.12 µM)	> 64	> 256	> 256	> 256	64 (≈ 164 µM)
CCc1ccccc1NS(=O)(=O)c1ccc2c(c1)NC(C)CC(=O)S2 (stereo not drawn)	> 256	> 256	> 64	< 0.03	4 (≈ 10.6 µM)	2 (≈ 5.31 µM)	> 64	> 256	> 256	> 256	8 (≈ 21.2 µM)
Cc1c(CC(=O)N[C@@H](C)C(=O)O)c(=O)oc2c(C)c3occ(-c4ccc(Cl)cc4)c3cc12	> 256	> 256	1 (≈ 2.2 µM)	> 64	0.3 (≈ 0.661 µM)	0.3 (≈ 0.661 µM)	1.25 (≈ 2.75 µM)	> 256	> 256	> 256	1.25 (≈ 2.75 µM)
O=C(Nc1ccc(Cl)cc1)c1cc(Br)ccc1NS(=O)(=O)c1ccc(Cl)cc1	> 256	> 256	> 64	< 0.03	0.25 (≈ 0.5 µM)	0.25 (≈ 0.5 µM)	0.5 (≈ 1 µM)	> 256	> 256	> 256	0.25 (≈ 0.5 µM)
Cc1c(CC(=O)N2CCC[C@H]2C(=O)O)c(=O)oc2c(C)c3occ(-c4ccc(F)cc4)c3cc12	> 256	> 256	1 (≈ 2.16 µM)	> 64	0.6 (≈ 1.29 µM)	0.6 (≈ 1.29 µM)	0.6 (≈ 1.29 µM)	> 256	> 256	> 256	1.25 (≈ 2.7 µM)
NC(=O)c1ccsc1NC(=O)c1ccc([N+](=O)[O-])o1	12 (≈ 42.7 µM)	32 (≈ 114 µM)	0.5 (≈ 1.78 µM)	0.06 (≈ 0.213 µM)	0.25 (≈ 0.889 µM)	2 (≈ 7.11 µM)	0.25 (≈ 0.889 µM)	256 (≈ 910 µM)	32 (≈ 114 µM)	128 (≈ 455 µM)	0.25 (≈ 0.889 µM)
CC[C@@H](C)[C@H](NC(=O)Cc1c(C)c2cc3c(-c4ccc(Cl)cc4)coc3c(C)c2oc1=O)C(=O)O	> 256	> 256	1 (≈ 2.02 µM)	> 64	2.5 (≈ 5.04 µM)	2.5 (≈ 5.04 µM)	2.5 (≈ 5.04 µM)	> 256	> 256	> 256	2.5 (≈ 5.04 µM)
Cc1ccc(-c2coc3c(C)c4oc(=O)c(CCC(=O)O)c(C)c4cc23)cc1	> 256	> 256	1 (≈ 2.66 µM)	> 64	1 (≈ 2.66 µM)	1 (≈ 2.66 µM)	2 (≈ 5.31 µM)	> 256	> 256	> 256	2 (≈ 5.31 µM)
O=C(Nc1cc(Cl)ccc1Cl)c1cc(Br)cc(Br)c1O	16 (≈ 36.4 µM)	16 (≈ 36.4 µM)	0.5 (≈ 1.14 µM)	< 0.03	0.5 (≈ 1.14 µM)	1 (≈ 2.27 µM)	0.5 (≈ 1.14 µM)	8 (≈ 18.2 µM)	16 (≈ 36.4 µM)	16 (≈ 36.4 µM)	1 (≈ 2.27 µM)
O=C(Nc1nnc(-c2ccc(F)cc2)o1)c1ccc(Cl)s1	> 256	> 256	0.5 (≈ 1.54 µM)	0.5 (≈ 1.54 µM)	1.2 (≈ 3.71 µM)	1.2 (≈ 3.71 µM)	1.2 (≈ 3.71 µM)	> 256	> 256	> 256	1.2 (≈ 3.71 µM)
Cc1ccccc1NS(=O)(=O)c1ccc2c(c1)NC(=O)C(C)S2 (stereo not drawn)	> 256	> 256	> 64	< 0.03	1.2 (≈ 3.44 µM)	1.2 (≈ 3.44 µM)	1.2 (≈ 3.44 µM)	> 256	> 256	> 256	1.2 (≈ 3.44 µM)
O=C(Nc1ccc2oc(-c3ccncc3)nc2c1)c1ccc([N+](=O)[O-])o1	12 (≈ 34.3 µM)	32 (≈ 91.4 µM)	0.5 (≈ 1.43 µM)	0.06 (≈ 0.171 µM)	2 (≈ 5.71 µM)	2 (≈ 5.71 µM)	> 4	256 (≈ 731 µM)	32 (≈ 91.4 µM)	128 (≈ 365 µM)	4 (≈ 11.4 µM)
Cc1ccc(N2C(=O)c3ccc([N+](=O)[O-])c4c([N+](=O)[O-])ccc(c34)C2=O)cc1	> 256	> 256	4 (≈ 10.6 µM)	4 (≈ 10.6 µM)	2.5 (≈ 6.63 µM)	5 (≈ 13.3 µM)	2.5 (≈ 6.63 µM)	> 256	> 256	> 256	2.5 (≈ 6.63 µM)
CCc1cc(O)nc(N2NC(C)=CC2NC(=O)c2ccccc2Cl)n1 (stereo not drawn)	> 256	> 256	0.25 (≈ 0.695 µM)	0.25 (≈ 0.695 µM)	1.2 (≈ 3.34 µM)	1.2 (≈ 3.34 µM)	1.2 (≈ 3.34 µM)	> 256	> 256	> 256	1.2 (≈ 3.34 µM)
COC(=O)c1ccccc1NC(=O)c1ccc([N+](=O)[O-])o1	12 (≈ 41.3 µM)	32 (≈ 110 µM)	0.5 (≈ 1.72 µM)	0.06 (≈ 0.207 µM)	4 (≈ 13.8 µM)	8 (≈ 27.6 µM)	2 (≈ 6.89 µM)	256 (≈ 882 µM)	32 (≈ 110 µM)	128 (≈ 441 µM)	0.5 (≈ 1.72 µM)
